Test results: ChEMBL document CHEMBL4689842, “EUbOPEN Chemogenomics Library wave 1” (2021)
“And” between values parts separate entries of the source, which are not always exact repeats. Equal values may be shown once.

Test system: Fibroblast
Experiment: Multiplex assay against human fibroblast
Assay type: toxicity, cell-based
In short: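 Live cells were stained at seeding with Hoechst33342, BioTracker Green Microtubule Cytoskeleton Dye, MitoTracker Red and Annexin V Alexa Fluor 680. Following compound addition, they were imaged on a CQ1 microscope at 37°C and 5% CO2 and gated by CellPathfinder machine learning into Hoechst high-intensity objects or normal cells, with normal cells split into healthy, pyknosed or fragmented nuclei and pyknosed cells into mitotic or apoptotic. Tubulin, mitochondrial-mass and membrane-permeability phenotypes are per cents of healthy-nucleus cells.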

[1] = 12 h, 1 µM, compound concentration 1 uM, replicate 1
[2] = 12 h, 1 µM, compound concentration 1 uM, replicate 2
[3] = 12 h, 10 µM, compound concentration 10 uM, replicate 1
[4] = 12 h, 10 µM, compound concentration 10 uM, replicate 2
[5] = 24 h, 1 µM, compound concentration 1 uM, replicate 1
[6] = 24 h, 1 µM, compound concentration 1 uM, replicate 2
[7] = 24 h, 10 µM, compound concentration 10 uM, replicate 1
[8] = 24 h, 10 µM, compound concentration 10 uM, replicate 2
[9] = 48 h, 1 µM, compound concentration 1 uM, replicate 1
[10] = 48 h, 1 µM, compound concentration 1 uM, replicate 2
[11] = 48 h, 10 µM, compound concentration 10 uM, replicate 1
[12] = 48 h, 10 µM, compound concentration 10 uM, replicate 2

Cc1ccc2c(c1)c1c(n2CCc2ccc(C)nc2)CCN(C)C1 [LATREPIRDINE]
Population Apoptotic (%) [1]: 60% | Population Fragmented Nuclei (%) [1]: 26% | Population Healthy Nuclei (%) [1]: 55% | Population Hoechst High Intensity Objects (%) [1]: 15% | Population Membrane Permeable-Phenotype (%) [1]: 18% | Population Mitochondria Different-Phenotype (%) [1]: 18% | Population Mitotic Cells (%) [1]: 40% | Population Normal (%) [1]: 84% | Population Pyknosed Nuclei (%) [1]: 18% | Population Tubulin-Different-Phenotype (%) [1]: 59% | Total Cell Count [1]: 127 | Population Apoptotic (%) [2]: 100% | Population Fragmented Nuclei (%) [2]: 27% | Population Healthy Nuclei (%) [2]: 67% | Population Hoechst High Intensity Objects (%) [2]: 16% | Population Membrane Permeable-Phenotype (%) [2]: 5% | Population Mitochondria Different-Phenotype (%) [2]: 27% | Population Mitotic Cells (%) [2]: 0% | Population Normal (%) [2]: 83% | Population Pyknosed Nuclei (%) [2]: 4% | Population Tubulin-Different-Phenotype (%) [2]: 27% | Total Cell Count [2]: 61 | Population Apoptotic (%) [3]: 55% | Population Fragmented Nuclei (%) [3]: 29% | Population Healthy Nuclei (%) [3]: 47% | Population Hoechst High Intensity Objects (%) [3]: 15% | Population Membrane Permeable-Phenotype (%) [3]: 3% | Population Mitochondria Different-Phenotype (%) [3]: 30% | Population Mitotic Cells (%) [3]: 44% | Population Normal (%) [3]: 84% | Population Pyknosed Nuclei (%) [3]: 23% | Population Tubulin-Different-Phenotype (%) [3]: 88% | Total Cell Count [3]: 148 | Population Apoptotic (%) [4]: 88% | Population Fragmented Nuclei (%) [4]: 7% | Population Healthy Nuclei (%) [4]: 65% | Population Hoechst High Intensity Objects (%) [4]: 8% | Population Membrane Permeable-Phenotype (%) [4]: 42% | Population Mitochondria Different-Phenotype (%) [4]: 100% | Population Mitotic Cells (%) [4]: 11% | Population Normal (%) [4]: 91% | Population Pyknosed Nuclei (%) [4]: 26% | Population Tubulin-Different-Phenotype (%) [4]: 100% | Total Cell Count [4]: 103 | Population Apoptotic (%) [5]: 60% | Population Fragmented Nuclei (%) [5]: 27% | Population Healthy Nuclei (%) [5]: 59% | Population Hoechst High Intensity Objects (%) [5]: 16% | Population Membrane Permeable-Phenotype (%) [5]: 22% | Population Mitochondria Different-Phenotype (%) [5]: 14% | Population Mitotic Cells (%) [5]: 40% | Population Normal (%) [5]: 83% | Population Pyknosed Nuclei (%) [5]: 12% | Population Tubulin-Different-Phenotype (%) [5]: 61% | Total Cell Count [5]: 140 | Population Apoptotic (%) [6]: 55% | Population Fragmented Nuclei (%) [6]: 23% | Population Healthy Nuclei (%) [6]: 67% | Population Hoechst High Intensity Objects (%) [6]: 13% | Population Membrane Permeable-Phenotype (%) [6]: 10% | Population Mitochondria Different-Phenotype (%) [6]: 27% | Population Mitotic Cells (%) [6]: 44% | Population Normal (%) [6]: 86% | Population Pyknosed Nuclei (%) [6]: 8% | Population Tubulin-Different-Phenotype (%) [6]: 14% | Total Cell Count [6]: 74 | Population Apoptotic (%) [7]: 55% | Population Fragmented Nuclei (%) [7]: 33% | Population Healthy Nuclei (%) [7]: 51% | Population Hoechst High Intensity Objects (%) [7]: 28% | Population Membrane Permeable-Phenotype (%) [7]: 10% | Population Mitochondria Different-Phenotype (%) [7]: 37% | Population Mitotic Cells (%) [7]: 45% | Population Normal (%) [7]: 71% | Population Pyknosed Nuclei (%) [7]: 14% | Population Tubulin-Different-Phenotype (%) [7]: 82% | Total Cell Count [7]: 189 | Population Apoptotic (%) [8]: 76% | Population Fragmented Nuclei (%) [8]: 4% | Population Healthy Nuclei (%) [8]: 56% | Population Hoechst High Intensity Objects (%) [8]: 4% | Population Membrane Permeable-Phenotype (%) [8]: 56% | Population Mitochondria Different-Phenotype (%) [8]: 100% | Population Mitotic Cells (%) [8]: 24% | Population Normal (%) [8]: 95% | Population Pyknosed Nuclei (%) [8]: 38% | Population Tubulin-Different-Phenotype (%) [8]: 100% | Total Cell Count [8]: 119 | Population Apoptotic (%) [9]: 88% | Population Fragmented Nuclei (%) [9]: 36% | Population Healthy Nuclei (%) [9]: 55% | Population Hoechst High Intensity Objects (%) [9]: 23% | Population Membrane Permeable-Phenotype (%) [9]: 13% | Population Mitotic Cells (%) [9]: 11% | Population Normal (%) [9]: 76% | Population Pyknosed Nuclei (%) [9]: 8% | Population Tubulin-Different-Phenotype (%) [9]: 42% | Total Cell Count [9]: 140 | Population Apoptotic (%) [10]: 100% | Population Fragmented Nuclei (%) [10]: 53% | Population Healthy Nuclei (%) [10]: 43% | Population Hoechst High Intensity Objects (%) [10]: 44% | Population Membrane Permeable-Phenotype (%) [10]: 22% | Population Mitochondria Different-Phenotype (%) [10]: 6% | Population Mitotic Cells (%) [10]: 0% | Population Normal (%) [10]: 55% | Population Pyknosed Nuclei (%) [10]: 3% | Population Tubulin-Different-Phenotype (%) [10]: 56% | Total Cell Count [10]: 206 | Population Fragmented Nuclei (%) [11]: 40% | Population Healthy Nuclei (%) [11]: 56% | Population Hoechst High Intensity Objects (%) [11]: 31% | Population Membrane Permeable-Phenotype (%) [11]: 7% | Population Mitochondria Different-Phenotype (%) [11]: 21% | Population Normal (%) [11]: 68% | Population Pyknosed Nuclei (%) [11]: 3% | Population Tubulin-Different-Phenotype (%) [11]: 80% | Total Cell Count [11]: 208 | Population Apoptotic (%) [12]: 100% | Population Fragmented Nuclei (%) [12]: 34% | Population Healthy Nuclei (%) [12]: 64% | Population Hoechst High Intensity Objects (%) [12]: 25% | Population Membrane Permeable-Phenotype (%) [12]: 14% | Population Mitochondria Different-Phenotype (%) [12]: 9% | Population Mitotic Cells (%) [12]: 0% | Population Normal (%) [12]: 74% | Population Pyknosed Nuclei (%) [12]: 2% | Population Tubulin-Different-Phenotype (%) [12]: 79% | Total Cell Count [12]: 134

Cc1cc(NC(=O)c2cccc(S(F)(F)(F)(F)F)c2)cc(-n2ccn3nc(-c4cccnc4)cc23)c1 [BAY-309]
Population Apoptotic (%) [3]: 72% and 60% | Population Fragmented Nuclei (%) [3]: 29% and 25% | Population Healthy Nuclei (%) [3]: 45% and 52% | Population Hoechst High Intensity Objects (%) [3]: 11% and 13% | Population Mitochondria Different-Phenotype (%) [3]: 16% and 14% | Population Mitotic Cells (%) [3]: 27% and 39% | Population Normal (%) [3]: 88% and 86% | Population Pyknosed Nuclei (%) [3]: 25% and 22% | Total Cell Count [3]: 260 and 213 | Population Apoptotic (%) [4]: 54% and 62% | Population Fragmented Nuclei (%) [4]: 66% and 44% | Population Healthy Nuclei (%) [4]: 20% and 40% | Population Hoechst High Intensity Objects (%) [4]: 29% and 31% | Population Membrane Permeable-Phenotype (%) [4]: 16% and 20% | Population Mitochondria Different-Phenotype (%) [4]: 33% and 35% | Population Mitotic Cells (%) [4]: 45% and 37% | Population Normal (%) [4]: 70% and 68% | Population Pyknosed Nuclei (%) [4]: 12% and 16% | Population Tubulin-Different-Phenotype (%) [4]: 50% and 80% | Total Cell Count [4]: 122 and 73 | Population Apoptotic (%) [7]: 80% and 62% | Population Fragmented Nuclei (%) [7]: 24% and 21% | Population Healthy Nuclei (%) [7]: 47% and 56% | Population Hoechst High Intensity Objects (%) [7]: 16% and 15% | Population Mitotic Cells (%) [7]: 19% and 37% | Population Normal (%) [7]: 83% and 84% | Population Pyknosed Nuclei (%) [7]: 28% and 21% | Population Tubulin-Different-Phenotype (%) [7]: 83% and 28% | Total Cell Count [7]: 241 and 216 | Population Apoptotic (%) [8]: 60% and 90% | Population Fragmented Nuclei (%) [8]: 66% and 57% | Population Healthy Nuclei (%) [8]: 20% and 26% | Population Hoechst High Intensity Objects (%) [8]: 36% and 25% | Population Membrane Permeable-Phenotype (%) [8]: 11% and 0% | Population Mitochondria Different-Phenotype (%) [8]: 29% and 22% | Population Normal (%) [8]: 63% and 75% | Population Pyknosed Nuclei (%) [8]: 12% and 15% | Population Tubulin-Different-Phenotype (%) [8]: 41% | Total Cell Count [8]: 128 and 92
